15 molecules from ChEMBL document CHEMBL3259680, “Discovery and Biological Evaluation of Novel Dual EGFR/c-Met Inhibitors” (ACS Med Chem Lett, 2014) can be followed below.

The source made the active and inactive calls. The rule behind the calls is not given here.

Test [1] deals with NCI-H1993. As to the kind of experiment: Cytotoxicity against human NCI-H1993 cells after 48 hrs by MTT assay. The following applies: NCI-H1993, 48 h. The format is functional, cell-based.
Test [2] deals with T1, Epidermal growth factor receptor (Homo sapiens, UniProt P00533). As to the kind of experiment: Inhibition of recombinant EGFR (unknown origin) using poly-GT peptide as substrate by Transcreener assay.
The target of test [3] is T2, Hepatocyte growth factor receptor (Homo sapiens, UniProt P08581). As to the kind of experiment: Inhibition of recombinant c-MET (unknown origin) using poly-AEKY peptide as substrate after 60 mins by ADPGlo assay.
Test [4] is described as follows: Cytotoxicity against human HCC827 cells after 48 hrs by MTT assay. The class given is functional, cell-based. The following applies: HCC827, 48 h.
The target of test [5] is Epidermal growth factor receptor (Homo sapiens, UniProt P00533, L858R). As to the kind of experiment: Inhibition of recombinant EGFR L858R mutant (unknown origin) using poly-GT peptide as substrate after 1 hr by Transcreener assay. The format is protein assay.
Test [6] has as its system A549. As to the kind of experiment: Cytotoxicity against human A549 cells after 48 hrs by MTT assay. The class given is functional, cell-based. The following applies: A549, 48 h.
In test [7] the target is Insulin receptor (Homo sapiens, UniProt P06213). As to the kind of experiment: Inhibition of recombinant INSR (unknown origin) using fluorescent dye-labelled KKSRGDYMTMQIG peptide peptide as substrate after 1 hr by IMAP assay.
For test [8], the target named is T2, Hepatocyte growth factor receptor. As to the kind of experiment: Inhibition of recombinant c-MET (unknown origin) using poly-AEKY peptide as substrate by ADPGlo assay. The note with it: TDE = time-dependent effect.
Test [9] deals with NCI-H1975. As to the kind of experiment: Cytotoxicity against human NCI-H1975 cells after 48 hrs by MTT assay. The format is functional, cell-based. The following applies: NCI-H1975, 48 h.
The nature of test [10]: Cytotoxicity against mouse NIH/3T3 cells after 48 hrs by MTT assay. The note with it: NIH3T3, 48 h. The format is cell-based.
Test [11] has as its target T1, Epidermal growth factor receptor. As to the kind of experiment: Inhibition of EGFR (unknown origin) phosphorylation by cell-based Western blot analysis.
Test [12] has as its target T2, Hepatocyte growth factor receptor. As to the kind of experiment: Inhibition of c-MET (unknown origin) phosphorylation by cell-based Western blot analysis.
Test [13] relates to HCC827. As to the kind of experiment: Induction of apoptosis in human HCC827 cells at 1 uM after 24 hrs using propidium iodide by flow cytometry. The format is functional, cell-based. The method, boiled down: (§1)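 Apoptosis read by flow cytometry; means ± SD of at least 3 independent experiments; unpaired 2-tailed Student's t test against DMSO-treated cells, p < 0.05.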
In test [14] the test system is NCI-H1993. As to the kind of experiment: Induction of apoptosis in human NCI-H1993 cells at 1 uM after 24 hrs using propidium iodide by flow cytometry. The format is functional, cell-based. A digest of the protocol: as §1
For test [15], the system named is DU-145. As to the kind of experiment: Antiinvasive activity in human DU145 cells assessed as inhibition of HGF-induced cell motility preincubated for 1 hr before HGF treatment measured after 24 hrs by cell scattering assay. The format is functional, cell-based.

In the case of `COc1cc2c(Oc3ccc(NS(=O)(=O)c4cccc(-c5cnn(C)c5)c4)cc3F)ccnc2cc1OCCCN1CCOCC1`, the half-maximal inhibitory concentration (IC50) was 5230 nM in test [1]; 1370 nM in test [2]; 1720 nM in test [3]; 5010 nM in [4]; 1970 nM in [5]; 6440 nM in test [6]. Further, the values for the IC50 in [7] and in [9] were more than 12500 nM and 6900 nM, respectively. Besides, in test [8], the inhibition entry was “tde”.
As to `COc1cc2c(Oc3ccc(NS(=O)(=O)c4ccc(-c5ccsc5)cc4)cc3F)ccnc2cc1OCCCN1CCN(C)CC1`, the half-maximal inhibitory concentration (IC50) in [1] was 5040 nM; in test [2], 1200 nM; in [3], 2690 nM; in [4] it was 4610 nM; in test [5] it was 1850 nM; in test [6] it was 6780 nM. Also, the concentration for half-maximal inhibition (IC50) was more than 12500 nM in test [7] and 7710 nM in test [9]. The inhibition result in test [8] is “tde”.
As to `COc1cc2c(Oc3ccc(NS(=O)(=O)c4cccc(-c5cnn(C)c5)c4)cc3F)ccnc2cc1OCCCN1CCN(C)CC1`, the IC50 in [10] turned out to be 2480 nM; in [1] it was 6240 nM; in test [2] it was 84 nM; in test [3], 564 nM; in test [4] it was 2830 nM; in [5], 369 nM. Besides, the IC50 was 8850 nM in test [6], 7870 nM in test [7] and 6120 nM in [9]. Also, in test [11], the inhibition result is “inactive”. Besides, the inhibition result in test [8] is “tde”. Moreover, the inhibition result in test [12] is “Active”.
As to `COc1cc2c(Oc3ccc(NS(=O)(=O)c4cc(-c5ccsc5)ccc4F)cc3F)ccnc2cc1OCCCN1CCN(C)CC1`, the concentration for half-maximal inhibition (IC50) in test [1] stood at 4000 nM; in [2], 572 nM; in [3], 1660 nM; in test [4], 2820 nM; in test [5], 578 nM; in [6], 4360 nM. In addition, the IC50 was 11800 nM in [7] and 4100 nM in test [9]. Besides, in test [8], the inhibition entry is “tde”.
As to `C#Cc1cccc(Nc2ncnc3cc(OCCOC)c(OCCOC)cc23)c1`, the outcome in test [13] was Active. Further, in test [14], the result was inactive.
Regarding `CN(C)C/C=C/C(=O)Nc1cc2c(Nc3ccc(F)c(Cl)c3)ncnc2cc1O[C@H]1CCOC1` [AFATINIB], the figures for the IC50 in test [10] and in test [1] were 3600 nM and more than 12500 nM, respectively. Further, the result in test [13] was Active. The outcome in test [14] was inactive.
Consider `COc1cc2c(Oc3ccc(NC(=O)c4c(C)n(C)n(-c5ccccc5)c4=O)cc3F)ccnc2cc1OCCCN1CCN(C)CC1`, for which the IC50 was 66 nM in test [10]; 2 nM in [1]; 7670 nM in test [2]; 5 nM in test [3]; 2580 nM in test [4]; more than 16000 nM in test [5]. Besides, the results for the IC50 in test [6], in [7] and in test [9] were 1240 nM, 39 nM and 1060 nM, respectively. In test [11], the inhibition entry was “inactive”. Moreover, in test [8], the inhibition result is “tde”. Moreover, in test [12], the inhibition result is “Active”.
Take `COc1cc2c(Oc3ccc(NS(=O)(=O)c4cccc(-c5cccs5)c4)cc3F)ccnc2cc1OCCCN1CCN(C)CC1`: the concentration for half-maximal inhibition (IC50) is 4030 nM in [1]; 1050 nM in test [2]; 2710 nM in test [3]; 5030 nM in test [4]; 1160 nM in [5]; 3920 nM in [6]. The figures for the half-maximal inhibitory concentration (IC50) in [7] and in test [9] were more than 12500 nM and 4520 nM, respectively. Besides, the inhibition entry in [8] is “tde”.
Turning to `COc1cc2c(Oc3ccc(NC(=O)c4c(C)n(C)n(-c5ccccc5)c4=O)cc3F)ccnc2cc1OCCCN1CCOCC1`, the half-inhibitory concentration (IC50) in [10] was 74 nM; in test [1], 5 nM; in test [2], more than 16000 nM; in test [3], 7 nM; in [4], 2510 nM; in test [5] it was more than 16000 nM. Also, the concentration for half-maximal inhibition (IC50) came to 1190 nM in test [6], 170 nM in test [7] and 1460 nM in test [9]. In addition, in test [11], the inhibition entry was “inactive”. Besides, the inhibition entry in [12] was “Active”.
`CCOc1ccn(-c2ccc(F)cc2)c(=O)c1C(=O)Nc1ccc(Oc2ccnc(N)c2Cl)c(F)c1` [BMS-777607]: the half-inhibitory concentration (IC50) in [1] amounted to 1110 nM; in test [3] it was 7 nM; in test [15], 200 nM.
With `COc1cc2c(Oc3ccc(NS(=O)(=O)c4ccc(-c5cnn(C)c5)cc4)cc3F)ccnc2cc1OCCCN1CCN(C)CC1`, the concentration for half-maximal inhibition (IC50) in test [1] is 4330 nM; in test [2], 4350 nM; in [3], 1230 nM; in test [4], 5900 nM; in test [5], 7540 nM; in test [6], more than 10000 nM. For the same molecule, the IC50 is more than 12500 nM in test [7] and more than 10000 nM in test [9]. In addition, the inhibition entry in test [8] was “tde”.
With `COc1cc2c(Oc3ccc(NS(=O)(=O)c4cccc(-c5ccoc5)c4)cc3F)ccnc2cc1OCCCN1CCOCC1`, the 50% inhibitory concentration (IC50) in [1] was 4460 nM; in test [2], 3860 nM; in test [3] it was 978 nM; in [4], 4170 nM; in [5] it was 2900 nM; in test [6], 8210 nM. The IC50 in test [7] was more than 12500 nM; in test [9], 8930 nM. Also, the inhibition entry in test [8] was “tde”.
For the molecule `C[C@@H](Oc1cc(-c2cnn(C3CCNCC3)c2)cnc1N)c1c(Cl)ccc(F)c1Cl` [CRIZOTINIB], the concentration for half-maximal inhibition (IC50) in [10] is 364 nM; in [1], 61 nM. Moreover, the result in test [14] was inactive.
As to `COc1cc2c(Oc3ccc(NS(=O)(=O)c4cccc(-c5ccco5)c4)cc3F)ccnc2cc1OCCCN1CCN(C)CC1`, the IC50 is 3200 nM in test [10]; more than 10000 nM in [1]; 1910 nM in test [2]; 2710 nM in [3]; 3110 nM in [4]; 1900 nM in [5]. Moreover, the IC50 in test [7] is more than 12500 nM; in [9], 1620 nM. Moreover, in [8], the inhibition result is “tde”.
On to `COc1cc2c(Oc3ccc(NS(=O)(=O)c4cccc(-c5ccoc5)c4)cc3F)ccnc2cc1OCCCN1CCN(C)CC1`, for which the IC50 is 1760 nM in test [10]; 2690 nM in test [1]; 168 nM in [2]; 1050 nM in test [3]; 2500 nM in test [4]; 283 nM in test [5]. Besides, the IC50 in [6] worked out at 3650 nM; in [7], 5230 nM; in test [9] it was 2960 nM. Further, the inhibition result in test [11] is “inactive”. Moreover, in test [8], the inhibition result was “tde”. In test [12], the inhibition result was “Active”.
